PMC10107792 (Chemistry (Weinheim an Der Bergstrasse, Germany), 2022)
“And” between values parts separate entries of the source, which are not always exact repeats. Equal entries are not always repeated.

What was measured:
[1] = test system: E. coli ΔtolC; test: Growth inhibition of E. coli ΔtolC; assay type: cell-based; details: conjugate vs. non-conjugated 9, E. coli ΔtolC
[2] = test system: E. coli DH5α; assay type: cell-based; details: growth inhibition, efflux-competent strain, OD 600 nm
[3] = target: T1, MraY from S. aureus (Staphylococcus aureus, UniProt Q2FZ93); assay type: biochemical
T1 sequence (Q2FZ93 1-321): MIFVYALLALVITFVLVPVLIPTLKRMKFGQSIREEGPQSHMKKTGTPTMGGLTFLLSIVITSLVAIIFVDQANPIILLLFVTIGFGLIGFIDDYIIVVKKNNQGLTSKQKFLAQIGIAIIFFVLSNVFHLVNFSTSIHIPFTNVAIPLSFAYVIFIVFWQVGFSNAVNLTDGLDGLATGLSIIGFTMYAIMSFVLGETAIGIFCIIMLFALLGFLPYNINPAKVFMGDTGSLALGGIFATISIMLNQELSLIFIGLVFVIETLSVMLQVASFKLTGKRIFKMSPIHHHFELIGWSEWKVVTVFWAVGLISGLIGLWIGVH
Method in brief: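 S. aureus MraY crude membranes (final total protein ~1 mg/mL) with 50 μM undecaprenyl phosphate and 7.5 μM dansylated Park's nucleotide in 100 mM Tris-HCl pH 7.5, 200 mM KCl, 10 mM MgCl2, 0.1% Triton X-100. Fluorescence followed over time (ex 355/em 520 nm). Rate from 0–2 min linear regression; sigmoidal fit against log concentration gives IC50 ± SD. Variant: membranes pretreated with 1 mM diamide, 0 °C, 20 min (final 50 μM).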

[4] = test system: P. aeruginosa PAO1; assay type: cell-based; details: growth inhibition, OD 600 nm
[5] = test system: S. aureus; details: ref 15c; cited from earlier work
[6] = test system: MraY; details: read-out: MraY inhibition IC50; in vitro; ref 15c; cited from earlier work

**Q.** For `CC(=O)Oc1cccc(C(=O)N[C@H]2COC(=O)[C@@H](NC(=O)c3cccc(OC(C)=O)c3OC(C)=O)[C@H](CCCNC(=O)CCSSCCCCCCCCCCC(=O)NC[C@H](NC(=O)[C@H](CCCCN)NC(=O)N[C@H](C(=O)O)C(C)C)C(=O)NCCCN[C@@H](C[C@H]3O[C@@H](n4ccc(=O)[nH]c4=O)[C@H](O)[C@@H]3O)C(=O)O)OC(=O)[C@@H](NC(=O)c3cccc(OC(C)=O)c3OC(C)=O)COC2=O)c1OC(C)=O` [(AcO)EntKL‐SS‐9], which “fold increase of antibacterial activity relative to 9” value [1] is on record?
**A.** The value was “ca. 11 fold”.

**Q.** And the “IC50 (E. coli DH5α)” value [2]?
**A.** The value was >100 µg/mL.

**Q.** What about the IC50 [3] of the same compound?
**A.** The IC50 was 123 nM and 89 nM.

**Q.** And the “IC50 (P. aeruginosa PAO1)” value [4]?
**A.** The value was >100 µg/mL.

**Q.** With `CO[C@H]1[C@H](O[C@H]([C@H]2O[C@@H](n3ccc(=O)[nH]c3=O)[C@H](O)[C@@H]2O)[C@H](NCCCNC(=O)[C@@H](NC(=O)[C@@H](NC(=O)N[C@H](C(=O)O)C(C)C)[C@@H]2CCNC(=N)N2)[C@@H](OC(=O)CCCCCCCCCCCCC(C)C)C(C)C)C(=O)O)O[C@H](CN)[C@H]1O` [Compound 5, muraymycin B8] as the compound, how does the “antibacterial activity against S. aureus” value [5] read?
**A.** The value was “promising antibacterial activity”.

**Q.** And the IC50 [6]?
**A.** Its IC50 is 0.004 ± 0.0007 nM.
